Measurements taken from ChEMBL document CHEMBL1123400, “Synthesis and biological activity of certain nucleoside and nucleotide derivatives of pyrazofurin” (1986).

Tests used:
Human alphaherpesvirus 2 = assay: In vitro antiviral activity against herpes simplex virus type 2 (HSV-2) in Vero cells.; format: functional; details: Human alphaherpesvirus 2, Vero; read-out: ED50 (the source's name)
Summary of the method: (§1)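 Confluent Vero monolayers (4 × 10^4 cells/well, grown 24 h at 37 °C in EMEM with 10% newborn bovine serum) were infected with virus: HSV-2 at 100, measles at 100, para-3 at 60 TCID50/well. After 30 min adsorption at 37 °C, compound was added in seven 0.5-log steps, final 5 × 10^-6 to 5 × 10^-3 M (active ones 5 × 10^-7 to 5 × 10^-4 M), duplicate wells.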

B16 = assay: In vitro inhibitory effect on growth of B16 melanoma cells; format: functional; details: Mus musculus, read-out: ID50 (the source's name)
Summary of the method: (§2)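 Monolayers were seeded at 2.5 × 10^4 cells/well and grown 24 h at 37 °C, 5% CO2. Lewis lung cells were kept in RPMI-1640 with 5% fetal calf serum; B16 cells in MEM with 10% FCS, nonessential amino acids, 1 mM pyruvate and vitamins. Medium was replaced with compound at log concentrations 1 × 10^-10 to 1 × 10^-4 M. After 72 h, cells were PBS-washed, trypsinized and Coulter-counted. ID50 is 50% growth inhibition versus controls, averaged over two to three determinations.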

Measles morbillivirus = assay: In vitro antiviral activity against measles virus in Vero cells; format: functional; details: read-out: ED50 (the source's name); summary of the method: as §1
P388 [1] = assay: In vitro inhibitory effect on growth of P388 leukemia cells; format: functional; details: Mus musculus, read-out: ID50 (the source's name)
Summary of the method: (§3)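 Suspension cells in RPMI-1640 with 10% FBS and 20 mM Hepes were seeded at 1 × 10^5 cells/mL. Filter-sterilized compound was added in duplicate at log concentrations 1 × 10^-10 to 1 × 10^-4 M. After 48 h at 37 °C, cells were Coulter-counted. ID50 is 50% growth inhibition versus untreated controls, averaged over two to three determinations.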

Vero = assay: Maximum tolerated concentration against Vero cells.; format: functional, Chlorocebus sabaeus
Summary of the method: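 Single uninfected confluent Vero monolayer wells were exposed alongside the antiviral wells, final 5 × 10^-6 to 5 × 10^-3 M, for 72 h at 37 °C, 5% CO2. Cytotoxicity was any microscopically visible change in morphology or monolayer density (lysis, rounding, detachment). MTC is the […].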

[2] = test system: Lewis lung carcinoma cell line; assay: In vitro inhibitory effect on growth of lewis lung carcinoma cells; format: functional; details: Mus musculus, read-out: ID50 (the source's name); summary of the method: as §2
Human respirovirus 3 = assay: In vitro antiviral activity against parainfluenza type 3 virus in Vero cells.; format: functional; details: Human respirovirus 3, Vero; read-out: ED50 (the source's name); summary of the method: as §1
L1210 [3] = assay: In vitro inhibitory effect on growth of L1210 leukemia cells; format: functional; details: Mus musculus, read-out: ID50 (the source's name); summary of the method: as §3
Vaccinia virus = assay: In vitro antiviral activity against vaccinia virus in Vero cells.; format: functional; details: Orthopoxvirus vaccinia, read-out: ED50 (the source's name)
P388 [4] = assay: In vitro inhibitory effect on growth of P388 leukemia cell; format: functional; details: Mus musculus, read-out: ID50 (the source's name); summary of the method: as §3
[5] = test system: Lewis lung carcinoma cell line; assay: In vitro inhibitory effect on growth of lewis lung carcinoma cells.; format: functional; details: Mus musculus, read-out: ID50 (the source's name); summary of the method: as §2
[6] = In vitro inhibitory effect on growth of […] cells.; format: functional; details: Mus musculus; read-out: ID50 (the source's name); summary of the method: as §2
L1210 [7] = assay: In vitro inhibitory effect on growth of L1210 leukemia cells.; format: functional; details: Mus musculus, read-out: ID50 (the source's name); summary of the method: as §3
P388 [8] = assay: In vitro inhibitory effect on growth of P388 leukemia cells.; format: functional; details: Mus musculus, read-out: ID50 (the source's name); summary of the method: as §3

Compound	EC50 (Human alphaherpesvirus 2) [µM]	IC50 (B16) [µM]	EC50 (Measles morbillivirus) [µM]	IC50 (P388 [1]) [µM]	MTC (Vero) [mM]	IC50 [2] [µM]	EC50 (Human respirovirus 3) [µM]	IC50 (L1210 [3]) [µM]	EC50 (Vaccinia virus) [µM]	IC50 (P388 [4]) [µM]	IC50 [5] [µM]	IC50 [6] [µM]	IC50 (L1210 [7]) [µM]	IC50 (P388 [8]) [µM]
N#CC1NN=C([C@@H]2O[C@H](CO)[C@@H](O)[C@H]2O)C1=O (some centres not stated)	> 5000	72	5000	45	>5	28	> 5000	13	5000					
NC(=O)c1ncn([C@@H]2O[C@H](CO)[C@@H](O)[C@H]2O)n1 [RIBAVIRIN]	190		99		>5		160		90					
COc1c([C@@H]2O[C@H](CO)[C@@H](O)[C@H]2O)n[nH]c1C(N)=O	> 5000		> 5000	40	>5		> 5000	29	2800					
NC(=O)c1[nH]nc(C2O[C@H](COP(=O)(O)O)[C@H](O)[C@@H]2O)c1O (some centres not stated)	23	0.24	20	0.001	>5	0.005	6.3	0.0027	4					
NC(=O)c1[nH]nc(C2OC3COP(=O)(O)O[C@@H]3[C@@H]2O)c1O (some centres not stated)	130	6.3	> 5000	4.4	>5	1.7	500	2.5	250					
COP(=O)(OC)OC[C@H]1O[C@@H](C2=NNC(C(N)=O)C2=O)[C@H](O)[C@@H]1O (some centres not stated)	> 5000	2.3	1400	0.012	>5	0.01	1000	0.0058	280					
CN1N=C([C@@H]2O[C@H](CO)[C@@H](O)[C@H]2O)C(=O)C1C(N)=O (some centres not stated)	> 5000		> 5000	17	>5		> 5000	15	1600					
CCOP(=O)(O)OC[C@H]1O[C@@H](C2=NNC(C(N)=O)C2=O)[C@H](O)[C@@H]1O (some centres not stated)	590	0.23	97	0.0032	>5	0.0007	80	0.0039	26					
NC(=O)c1[nH]nc([C@@H]2O[C@H](COP(=O)([O-])[O-])[C@@H](O)[C@H]2O)c1OCc1ccccc1.[Na+].[Na+]	> 5000		> 5000	94	>5		> 5000	130	> 5000					
N=C(N)C1NN=C([C@@H]2O[C@H](CO)[C@@H](O)[C@H]2O)C1=O (some centres not stated)	3100	> 100	5000	> 100	>5	89		79	> 5000					
COc1c([C@@H]2O[C@H](CO)[C@@H](O)[C@H]2O)nn(C)c1C(N)=O	3200		> 5000		5		> 5000	> 100	5000	> 100				
NC(=O)C1NN=C([C@@H]2O[C@H](CO)[C@@H](O)[C@H]2O)C1=O (some centres not stated)	20	0.063	9.6	0.0033	1.6	0.0018	3	0.0032	2.8					
NC(=S)c1[nH]nc([C@@H]2O[C@H](CO)[C@@H](O)[C@H]2O)c1OCc1ccccc1	2800	> 100	500	> 100	>5	> 100	> 5000	> 100	2100					
NC(=O)c1[nH]nc(C2O[C@@H](COP(=O)(O)OP(=O)(O)OC[C@H]3OC(n4cnc5c(N)ncnc54)[C@H](O)[C@@H]3O)[C@H](O)[C@@H]2O)c1O (some centres not stated)	10		16		5		5		9		0.0048	0.6	0.004	0.0088
NC(=O)c1[nH]nc([C@@H]2O[C@H](CO)[C@@H](O)[C@H]2O)c1OCc1ccccc1	> 5000		1300	62	>5		> 5000	75	> 5000					
N/C(=N/O)c1[nH]nc([C@@H]2O[C@H](CO)[C@@H](O)[C@H]2O)c1OCc1ccccc1	> 5000		> 5000	> 100	>5		> 5000	> 100	> 5000					
